The subject of series [1] is Staphylococcus aureus. Kind of series: Antimicrobial activity against methicillin-resistant Staphylococcus aureus OC 8525 infected in SKH1 mouse assessed as log change in bacterial colony forming unit per gram of skin tissue at 100 mg/kg/day, sc (reference value: 0.8 deltalog CFU). It counts as functional. The following applies: route subcutaneous. The essentials:
(§1)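 Female hairless immunocompetent SKH1 mice were anaesthetised and injected s.c. with 0.2 ml Cytodex bead inoculum (0.1% vol/vol beads in BHI; 6.7–7.0 log10 CFU/mouse): MSSA OC 4172 in the left flank, MRSA OC 8525 in the right. Drug was given at 1, 3, 25 and 27 h post-infection. At 48 h, flank lesions were excised, weighed and homogenised in saline, then plated on TSA (18 h, 37°C). The value is Δlog CFU/g versus the inoculum, from 5 mice/dose, run twice and pooled.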

A short description of series [2]: fT>MIC in Pseudomonas aeruginosa OC 4354 infected sc dosed SKH1 mouse at 50 mg/kg, sc administered twice at 1 and 3 hrs after infection. It counts as functional. The following applies: route subcutaneous.
Series [3] in a line: fT>MIC in Pseudomonas aeruginosa OC 4351 infected sc dosed SKH1 mouse administered in 24 hrs dosing interval. It counts as functional.
Series [4] in a line: fT>MIC in Pseudomonas aeruginosa OC 4354 infected sc dosed SKH1 mouse administered in 24 hrs dosing interval. It counts as functional. The essentials:
(§2)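 Plasma levels came from female hairless SKH1 mice given single s.c. doses at the nape 24 h after flank s.c. infection with Cytodex beads. S. aureus work used immunocompetent mice. P. aeruginosa work used mice made neutropenic with cyclophosphamide i.p., 150 mg/kg at day −5 and 100 mg/kg at day −1. Drug assayed by HPLC with diode-array detection. Noncompartmental analysis.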

The subject of series [5] is Staphylococcus aureus. The series can be described thus: Antimicrobial activity against methicillin-susceptible Staphylococcus aureus Smith OC 4172 infected in SKH1 mouse assessed as log change in bacterial colony forming unit per gram of skin tissue at 1.6 mg/kg/day, sc (reference value: 1.6 deltalog CFU). The following applies: route subcutaneous. It counts as functional.

Series [6] can be described thus: fT>MIC in Pseudomonas aeruginosa OC 4351 infected sc dosed SKH1 mouse at 50 mg/kg, sc administered twice at 1 and 3 hrs after infection. It counts as functional. The following applies: route subcutaneous.
Series [7] concerns Staphylococcus aureus. The series can be described thus: Antimicrobial activity against methicillin-resistant Staphylococcus aureus OC 8525 infected in SKH1 mouse assessed as log change in bacterial colony forming unit per gram of skin tissue at 25 mg/kg/day, sc (reference value: 0.8 deltalog CFU). The following applies: route subcutaneous. It counts as functional.
Series [8] deals with Staphylococcus aureus. Kind of series: Antimicrobial activity against methicillin-resistant Staphylococcus aureus OC 8525 assessed as inhibition of growth by broth microdilution method. It counts as functional.
Series [9] can be described thus: fT>MIC in Staphylococcus aureus OC 8525 infected sc dosed SKH1 mouse administered in 24 hrs dosing interval. It counts as functional. The essentials:
as §2

The nature of series [10]: fT>MIC in Staphylococcus aureus OC 4172 infected sc dosed SKH1 mouse administered in 24 hrs dosing interval. It counts as functional. The essentials:
as §2

Series [11] has as its system Staphylococcus aureus. Kind of series: Antimicrobial activity against methicillin-susceptible Staphylococcus aureus OC 4172 assessed as inhibition of growth by broth microdilution method. It counts as functional.
Series [12] has as its system Staphylococcus aureus. The series can be described thus: Antimicrobial activity against methicillin-resistant Staphylococcus aureus OC 8525 infected in SKH1 mouse assessed as log change in bacterial colony forming unit per gram of skin tissue at 1.6 mg/kg/day, sc (reference value: 0.8 deltalog CFU). It counts as functional. The following applies: route subcutaneous. The essentials: as §1

Series [13] is described as follows: Protein binding in mouse plasma. It counts as ADME, cell-free. The following applies: read-out: PPB (converted).
In series [14] the test system is Staphylococcus aureus. Kind of series: Antimicrobial activity against methicillin-susceptible Staphylococcus aureus Smith OC 4172 infected in SKH1 mouse assessed as log change in bacterial colony forming unit per gram of skin tissue at 25 mg/kg/day, sc (reference value: 1.6 deltalog CFU). The following applies: route subcutaneous. It counts as functional. The essentials:
as §1

The nature of series [15]: fT>MIC in Staphylococcus aureus Smith OC 4172 infected sc dosed SKH1 mouse at 50 mg/kg, sc administered twice at 1 and 3 hrs after infection. It counts as functional. The following applies: route subcutaneous.
The nature of series [16]: fT>MIC in Staphylococcus aureus OC 8525 infected sc dosed SKH1 mouse at 50 mg/kg, sc administered twice at 1 and 3 hrs after infection. It counts as functional. The following applies: route subcutaneous.
For series [17], the system named is Staphylococcus aureus. The series can be described thus: Antimicrobial activity against methicillin-resistant Staphylococcus aureus OC 8525 infected in SKH1 mouse assessed as log change in bacterial colony forming unit per gram of skin tissue at 6.2 mg/kg/day, sc (reference value: 0.8 deltalog CFU). The following applies: route subcutaneous. It counts as functional. A digest of the protocol:
as §1

The test system of series [18] is Staphylococcus aureus. The series can be described thus: Antimicrobial activity against methicillin-susceptible Staphylococcus aureus Smith OC 4172 infected in SKH1 mouse assessed as log change in bacterial colony forming unit per gram of skin tissue at 6.2 mg/kg/day, sc (reference value: 1.6 deltalog CFU). It counts as functional. The following applies: route subcutaneous.

Series [19] can be described thus: Tmax in immunocompetent SKH1 mouse plasma at 50 mg/kg, sc. It counts as ADME, organism-based. More on the design: dose 50 mg/kg, route subcutaneous. A digest of the protocol:
(§3)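 Female SKH1 hairless mice, immunocompetent or cyclophosphamide-neutropenic, infected s.c. with MRSA OC 8525 or P. aeruginosa OC 4354 on the Cytodex beads (left flank), sterile beads on the right. Single dose 24 h later: s.c. at the nape, or linezolid 50 mg/kg oral. Plasma and skin (DMSO homogenate) sampled over time, HPLC with diode array.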

For series [20], the system named is Plasma. Kind of series: fCmax in immunocompetent SKH1 mouse plasma at 50 mg/kg, sc. Set-up: dose 50 mg/kg, route subcutaneous. It counts as ADME, organism-based. The following applies: in vivo. The essentials: as §3
Series [21] concerns Plasma. The series can be described thus: fAUC (0-infinity) in immunocompetent SKH1 mouse plasma at 50 mg/kg, sc. It counts as ADME, organism-based. More on the design: dose 50 mg/kg, route subcutaneous. The following applies: in vivo. A digest of the protocol: as §3
Series [22] deals with Staphylococcus aureus. The series can be described thus: Antimicrobial activity against methicillin-susceptible Staphylococcus aureus Smith OC 4172 infected in SKH1 mouse assessed as log change in bacterial colony forming unit per gram of skin tissue at 100 mg/kg/day, sc (reference value: 1.6 deltalog CFU). It counts as functional. The following applies: route subcutaneous.

Take `Cc1nnc(SCC2=C(C(=O)O)N3C(=O)[C@@H](NC(=O)Cn4cnnn4)[C@H]3SC2)s1` [CEFAZOLIN]: the deltalog10CFU is on record as -0.3 in the series with Staphylococcus aureus [1]; -0.6 with Staphylococcus aureus [5]; -1.3 with Staphylococcus aureus [7]; 0.6 with Staphylococcus aureus [12]; -2 in the series with Staphylococcus aureus [14]; -1.2 in the series on Staphylococcus aureus [17]. In addition, the deltalog10CFU in the series with Staphylococcus aureus [18] is recorded as 1.6; with Staphylococcus aureus [22], -1.7. Besides, the “fT>MIC” value in series [2] came to 0.8 h; in [3], 6.4%; in series [4], 3.3%; in series [6] it was 1.5 h; in [9] it was 1.3%; in series [10], 10.2%. Further, the “fT>MIC” value worked out at 2.4 h in series [15] and 0.3 h in series [16]. The MIC turned out to be 16 µg/mL with Staphylococcus aureus [8] and 0.5 µg/mL in the series with Staphylococcus aureus [11]. Further, the fraction unbound in series [13] was 0.19. Moreover, the Tmax in series [19] was 7.5 min. For the same molecule, the fCmax in the series with Plasma [20] is 19 µg/mL. In the series with Plasma [21], this molecule showed a fAUC of 565 µg·min/mL.

One may read the MIC as the smallest concentration in the dilution series that meets the test's criterion for growth inhibition. Usually Tmax stands for the time at which the peak concentration occurs.

The values are drawn from ChEMBL document CHEMBL1212762, “In vivo activity of ceftobiprole in murine skin infections due to Staphylococcus aureus and Pseudomonas aeruginosa” (Antimicrob Agents Chemother, 2010).
